This is an account of results in the RNAGym collection of RNA variant scans (doi:10.1002/anie.201605470).

B1: Osa-1-4 twister ribozyme (parent)
chain: CCGCCUAACACUGCCAAUGCCGGUCCCAAGCCCGGAUAAAAGUGGAGGGGGCGG

Variants of B1 are the subject of this data set. Briefly: self-cleavage, relative activity (ratio to wild type); higher = more cleavage; co-transcriptional. The method in brief:
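Relative activity is the fraction cleaved divided by that of the wild-type ribozyme. The library came from a DNA template for a 54-nucleotide Oryza sativa twister ribozyme, doped at the 48 positions downstream of the cleavage site with 97 % wild-type base and 1 % of each other base. After 2 h of in vitro transcription at 37 °C with co-transcriptional self-cleavage, the RNA was reverse-transcribed with a template-switching oligonucleotide, amplified by PCR and deep-sequenced, and reads with or without upstream sequence gave the cleavage status.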
For the variant G48U G51U, the self-cleavage worked out at 0.07.

With G48U G51C, the self-cleavage was determined as 0.04.

In the case of G48U G51A, the self-cleavage stood at 0.11.

For G47C U18A, the self-cleavage turned out to be 0.12.

Regarding G47C U18C, the self-cleavage was found to be 0.1.

For the variant G47C U18G, the self-cleavage was found to be 0.24.

As to G48U, the self-cleavage was found to be 0.1. Regarding G48A, the self-cleavage was found to be 0.14. As for G48C, the figure is 0.12; as for G47C G49U, 0.03; as for G47C G49C, 0.06.

In the case of G47C G49A, the self-cleavage worked out at 0.05. As for G48U G50C, the figure is 0.07.

Regarding G48U G50U, the self-cleavage is 0.07. Consider G48U G50A, for which the self-cleavage came out at 0.21. As for G47C G51U, the figure is 0.05; as for G47C G51C, 0.05. As for G47C G51A, the figure is 0.09; as for G48U U12A, 0.07; as for G48U U12C, 0.04. With G48U U12G the figure was 0.05.

For the variant G48A G53A, the self-cleavage stood at 0.11. For G48A G53C, the self-cleavage was determined as 0.07. Take G48A G53U: the self-cleavage is 0.09. With G48C U24A the figure was 0.04. With G48C U24G the figure was 0.01; with G48C U24C, 0.04; with G48A U24A, 0.05. For the variant G48A U24G, the self-cleavage is 0.01. As for G48A U24C, the figure is 0.04; as for G49A G53C, 0.05; as for G49A G53A, 0.11. As for G47U U24C, the figure is 0.03; as for G47U U24G, 0.02. Consider G47U U24A, for which the self-cleavage worked out at 0.05. With G48C U18A the figure was 0.09; with G48C U18G, 0.1; with G48C U18C, 0.1.

Consider G48C G53U, for which the self-cleavage is 0.07. As for G48C G53C, the figure is 0.05; as for G48C G53A, 0.09. G48C U43G: the self-cleavage came to 0.07.

Turning to G48C U43C, the self-cleavage was 0.07. As for G48C U43A, the figure is 0.08; as for G48A U37G, 0.16; as for G48A U37C, 0.11. As for G48A U37A, the figure is 0.06.

For the variant G48A G54U, the self-cleavage was determined as 0.37. As for G48A G54C, the figure is 0.15. As for G48A G54A, the figure is 0.15; as for G48A G51U, 0.05; as for G48A G51C, 0.04.

Regarding G48A G51A, the self-cleavage is 0.1. As for G48C U37G, the figure is 0.16; as for G48C U37A, 0.08. With G48C U37C the figure was 0.1; with G48A U43C, 0.06. As for G48A U43A, the figure is 0.06. On to G48A U43G, for which the self-cleavage turned out to be 0.06.

On to G48U U43A, for which the self-cleavage was 0.05. Regarding G48U U43C, the self-cleavage turned out to be 0.05. With G48U U43G the figure was 0.04; with G47C G48U, 0.03; with G47U G53A, 0.18. With G47U G53U the figure was 0.1.

For G47U G53C, the self-cleavage was determined as 0.06. As for G47U G49U, the figure is 0.05. Regarding G47U G49A, the self-cleavage turned out to be 0.05.

G47U G49C: the self-cleavage was 0.04. With G47U U43A the figure was 0.1. With G47U U43C the figure was 0.08; with G47U U43G, 0.07; with G47C U24G, 0.01. For G47C U24A, the self-cleavage amounted to 0.03. With G47C U24C the figure was 0.04; with G48C U12C, 0.05.

For G48C U12A, the self-cleavage came out at 0.07.

As to G48C U12G, the self-cleavage was 0.07. As for G47U G50A, the figure is 0.19; as for G47U G50U, 0.1; as for G47U G50C, 0.07. For the variant G48A G49U, the self-cleavage came to 0.04.

For the variant G48A G49A, the self-cleavage was 0.05. As for G48A G49C, the figure is 0.03; as for G47C G53C, 0.06; as for G47C G53U, 0.08.

Take G47C G53A: the self-cleavage worked out at 0.1. As for G47U G54C, the figure is 0.32. As for G47U G54A, the figure is 0.28. With G47U G54U the figure was 0.46. Regarding G48C G51U, the self-cleavage turned out to be 0.06. Turning to G48C G51C, the self-cleavage stood at 0.04.

With G48C G51A, the self-cleavage amounted to 0.11.

In the case of G47U, the self-cleavage was found to be 0.42. With G47U U18G the figure was 0.57.

As to G47U U18A, the self-cleavage turned out to be 0.28.

As to G47U U18C, the self-cleavage is 0.24. With G48A U18G the figure was 0.13; with G48A U18A, 0.09. Regarding G48A U18C, the self-cleavage amounted to 0.1. In the case of G48U U24G, the self-cleavage was 0.01. As for G48U U24C, the figure is 0.03; as for G48U U24A, 0.03. As for G48U G54U, the figure is 0.34; as for G48U G54A, 0.11.

On to G48U G54C, for which the self-cleavage came to 0.1. With G48C G54C the figure was 0.1; with G48C G54U, 0.2. With G48C G54A the figure was 0.11; with G47C G54C, 0.13.

As for G47C G54A, the self-cleavage is 0.14. As for G47C G54U, the figure is 0.24. With G47U G48C the figure was 0.05; with G47U G48U, 0.05. For G47U G48A, the self-cleavage was determined as 0.04.

Take G47U U37A: the self-cleavage worked out at 0.23. Regarding G47U U37C, the self-cleavage is 0.37.

Regarding G47U U37G, the self-cleavage worked out at 0.51. With G47C U43C the figure was 0.08; with G47C U43A, 0.1; with G47C U43G, 0.07. As for G49A, the figure is 0.26; as for G48U U18A, 0.07. With G48U U18C the figure was 0.08. As for G48U U18G, the self-cleavage amounted to 0.13. With G48U U37A the figure was 0.05; with G48U U37G, 0.11. For the variant G48U U37C, the self-cleavage was 0.09. In the case of G49A G50A, the self-cleavage was determined as 0.27. For G49A G50U, the self-cleavage was found to be 0.23. With G49A G50C the figure was 0.22. For G47C U37G, the self-cleavage was 0.21.

On to G47C U37C, for which the self-cleavage is 0.15. With G47C U37A the figure was 0.09. With G48U G49A the figure was 0.04; with G48U G49C, 0.03; with G48U G49U, 0.05. With G47C G50C the figure was 0.08; with G47C G50A, 0.13. On to G47C G50U, for which the self-cleavage was found to be 0.07. With G48C G49U the figure was 0.04. As for G48C G49C, the figure is 0.07; as for G48C G49A, 0.05. With G49A G51C, the self-cleavage came to 0.09. As for G49A G51U, the figure is 0.15; as for G49A G51A, 0.33.

As to G48A U12A, the self-cleavage came to 0.07.

For the variant G48A U12C, the self-cleavage was found to be 0.04. With G48A U12G the figure was 0.04.

For the variant G48U G53U, the self-cleavage was found to be 0.08. With G48U G53C the figure was 0.06; with G48U G53A, 0.1.

For G48A G50C, the self-cleavage worked out at 0.09. As for G48A G50U, the figure is 0.09; as for G48A G50A, 0.16.

On to G47C U12C, for which the self-cleavage was found to be 0.05.

For the variant G47C U12A, the self-cleavage amounted to 0.06. With G47C U12G the figure was 0.06; with G47U G51C, 0.05. As for G47U G51U, the figure is 0.08. As for G47U G51A, the figure is 0.09; as for G48C G50U, 0.1; as for G48C G50A, 0.3. As to G48C G50C, the self-cleavage came to 0.1. With G47U U12A the figure was 0.07. For G47U U12C, the self-cleavage was 0.07. With G47U U12G the figure was 0.05.
